Data as given in ChEMBL document CHEMBL3813596, “Conformational Constraint of the Glycerol Moiety of Lysophosphatidylserine Affords Compounds with Receptor Subtype Selectivity” (J Med Chem, 2016).
Calls of active or inactive are those of the source. The rule behind the calls is not given here.

Tests used:
[1] = target: Probable G-protein coupled receptor 174 (Mus musculus) (UniProt Q3U507); experiment: Agonist activity at mouse GPR174 expressed in HEK293FT cells after 1.5 hrs by alkaline phosphatase tagged-TGFalpha shedding assay; assay type: cell-based
How it was run: (§1)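 Transient transfection of HEK293 cells with AP-TGFα plus the mouse receptor. For GPR34, HEK293A cells also got a chimeric Gαq/i1 subunit; P2Y10 was run in HEK293A and GPR174 in HEK293FT. Cells were seeded 24 h post-transfection in 5 mM HEPES (pH 7.4) HBSS onto serial 3.2-fold compound dilutions (top final 32 μM or lower, limited by mock-cell signal). Ki16425 was present, and incubation ran 1.5 h.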

[2] = system: HEK293-A; experiment: Selectivity ratio of EC50 for mouse P2Y10 receptor expressed in HEK293A cells to EC50 for mouse GPR34 expressed in HEK293A cells; assay type: cell-based
[3] = target: Probable G-protein coupled receptor 34 (Mus musculus, UniProt Q9R1K6); experiment: (§2) Agonist activity at mouse GPR34 expressed in HEK293A cells cotransfected with chimeric Galphaq/il after 1.5 hrs by alkaline phosphatase tagged-TGFalpha shedding assay; assay type: cell-based, HEK293-A; settings: read-out: EC50
[4] = target: Probable G-protein coupled receptor 34 (Mus musculus) (UniProt Q9R1K6); experiment: as §2; assay type: cell-based; settings: HEK293-A
[5] = target: Probable G-protein coupled receptor 34 (Mus musculus) (UniProt Q9R1K6); experiment: Intrinsic activity at mouse GPR34 expressed in HEK293A cells cotransfected with chimeric Galphaq/il after 1.5 hrs by alkaline phosphatase tagged-TGFalpha shedding assay relative to O-(Hydroxy(((2R,3R)-2-(((3-(2-((3-phenoxybenzyl)oxy)phenyl)-propanoyl)oxy)methyl)tetrahydro-2H-pyran-3-yl)oxy)phosphoryl)-L-serine; assay type: cell-based; settings: HEK293-A
How it was run: (§3)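 It is a dimensionless estimate of agonist activity. The GPR34 assay used HEK293A cells with chimeric Gαq/i1 and a 1.5 h incubation; the P2Y10 assay used HEK293A cells.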

[6] = target: Probable G-protein coupled receptor 34 (Mus musculus) (UniProt Q9R1K6); experiment: Agonist activity at mouse GPR34 expressed in HEK293A cells cotransfected with chimeric Galphaq/il assessed as increase in intracellular calcium levels at 1 uM measured after 35 secs by calcium 5 dye based fluorescence microplate reader method in presence of probenecid; assay type: functional, cell-based; settings: HEK293-A
How it was run: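 HEK293A cells were transfected with mouse GPR34 and Gαq/i1 plasmids, with empty vector plus Gαq/i1 as mock. After 24 h they were seeded in serum-free DMEM at 5 × 10^5 cells/mL for another 24 h. Cells were loaded with Calcium 5 dye for 1 h with 2.5 mM probenecid and given compound at 1 μM or 100 nM near 35 s. Fluorescence was recorded by plate reader, with SD of triplicates.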

[7] = target: Putative P2Y purinoceptor 10 (Mus musculus, UniProt Q8BFU7); experiment: (§4) Agonist activity at mouse P2Y10 receptor expressed in HEK293A cells after 1.5 hrs by alkaline phosphatase tagged-TGFalpha shedding assay; assay type: cell-based, HEK293-A; how it was run: as §1
[8] = target: Putative P2Y purinoceptor 10 (Mus musculus) (UniProt Q8BFU7); experiment: as §4; assay type: cell-based; settings: HEK293-A; how it was run: as §1
[9] = target: Putative P2Y purinoceptor 10 (Mus musculus) (UniProt Q8BFU7); experiment: Agonist activity at mouse P2Y10 receptor expressed in rat McA-RH7777 cells assessed as induction of actin stress fiber formation at 100 nM after 30 mins by Alexa fluor 594-labelled phalloidin/DAPI staining based fluorescence microscopy; assay type: cell-based
How it was run: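 McA-RH7777 rat hepatoma cells stably expressing mouse P2Y10, or mock-infected, seeded on collagen I at 2.5 × 10^4 cells/well, grown 24 h in 10% FBS DMEM. Serum-starved 1 h in 0.01% BSA DMEM, stimulated 30 min. Fixed in 4% paraformaldehyde, Triton X-100 permeabilised, stained 1 h with Alexa 594-phalloidin (1.5 μg/mL) and DAPI (1 μg/mL). Scored by fluorescence imaging.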

[10] = target: Putative P2Y purinoceptor 10 (Mus musculus) (UniProt Q8BFU7); experiment: Intrinsic activity at mouse P2Y10 receptor expressed in HEK293A cells after 1.5 hrs by alkaline phosphatase tagged-TGFalpha shedding assay relative to diF-C3-ph-o-O-C11; assay type: cell-based; settings: HEK293-A; how it was run: as §3

Sequence of Putative P2Y purinoceptor 10 (Mus musculus) (Q8BFU7 whole entry): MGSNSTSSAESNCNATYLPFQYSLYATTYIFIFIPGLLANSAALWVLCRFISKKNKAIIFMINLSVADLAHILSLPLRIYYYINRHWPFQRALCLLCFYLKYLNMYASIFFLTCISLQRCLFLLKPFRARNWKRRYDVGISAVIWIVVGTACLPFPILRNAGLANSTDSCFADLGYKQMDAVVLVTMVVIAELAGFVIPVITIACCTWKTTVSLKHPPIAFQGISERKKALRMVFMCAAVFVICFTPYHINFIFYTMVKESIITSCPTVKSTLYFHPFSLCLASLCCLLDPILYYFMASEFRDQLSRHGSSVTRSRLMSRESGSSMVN
Sequence of Putative P2Y purinoceptor 10 (Q8BFU7 whole entry): as above
Sequence of Probable G-protein coupled receptor 34 (Q9R1K6 whole entry): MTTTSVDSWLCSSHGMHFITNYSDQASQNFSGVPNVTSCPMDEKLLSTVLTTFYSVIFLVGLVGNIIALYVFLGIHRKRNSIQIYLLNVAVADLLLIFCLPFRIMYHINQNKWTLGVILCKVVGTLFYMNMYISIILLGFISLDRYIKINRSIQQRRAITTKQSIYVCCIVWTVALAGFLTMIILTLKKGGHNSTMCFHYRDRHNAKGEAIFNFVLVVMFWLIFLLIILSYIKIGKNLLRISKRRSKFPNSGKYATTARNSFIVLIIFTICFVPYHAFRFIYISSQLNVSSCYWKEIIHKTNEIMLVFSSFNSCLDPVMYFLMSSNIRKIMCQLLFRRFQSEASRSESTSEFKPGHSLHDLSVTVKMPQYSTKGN
Sequence of Probable G-protein coupled receptor 34 (Mus musculus) (Q9R1K6 whole entry): as above
Sequence of Probable G-protein coupled receptor 174 (Mus musculus) (Q3U507 whole entry): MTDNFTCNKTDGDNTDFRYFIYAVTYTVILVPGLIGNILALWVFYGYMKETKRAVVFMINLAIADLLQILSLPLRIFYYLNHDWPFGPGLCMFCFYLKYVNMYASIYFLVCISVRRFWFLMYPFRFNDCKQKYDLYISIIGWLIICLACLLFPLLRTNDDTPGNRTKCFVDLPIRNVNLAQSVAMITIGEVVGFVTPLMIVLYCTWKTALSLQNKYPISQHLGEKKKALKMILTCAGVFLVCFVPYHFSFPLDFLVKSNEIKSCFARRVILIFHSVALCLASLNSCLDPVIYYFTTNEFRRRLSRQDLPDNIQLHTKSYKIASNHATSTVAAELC

Row | Compound | Activity [1] | Ratio EC50 [2] | EC50 [3] | Emax [4] | Intrinsic activity [5] | Activity [6] | EC50 ([7]; read-out: EC50) | Emax [8] | Activity [9] | Intrinsic activity [10] | EC50 ([7]; hek293-a)
1 | N[C@@H](COP(=O)(O)OC[C@H]1OCCC[C@H]1OC(=O)CCc1ccccc1OCc1cccc(Oc2ccccc2)c1)C(=O)O | inactive | 100 | 190 nM | 17.7% | 0.85 | Active | > 1000 nM | inactive | inactive | inactive | 
2 | N[C@@H](COP(=O)(O)O[C@@H]1CCCO[C@@H]1COC(=O)CCc1ccccc1OCc1cccc(Oc2ccc(Cl)cc2)c1)C(=O)O |  |  | 37 nM | 16.6% | 3.8 | Active | > 1000 nM | inactive |  | inactive | 
3 | Cc1ccc(Oc2cccc(COc3ccccc3CCC(=O)OC[C@H]3OCCC[C@H]3OP(=O)(O)OC[C@H](N)C(=O)O)c2)cc1 |  |  | 36 nM | 15.2% | 3.6 | Active | > 1000 nM | inactive |  | inactive | 
4 | Cc1ccc(Oc2cccc(COc3ccccc3CCC(=O)O[C@@H]3CCCO[C@@H]3COP(=O)(O)OC[C@H](N)C(=O)O)c2)cc1 |  |  | 77 nM | 16% | 1.9 | Active |  |  |  |  | Not Active
5 | N[C@@H](COP(=O)(O)OC[C@H]1OCCC[C@H]1OC(=O)CCc1ccccc1OCc1cccc(Oc2ccc(Cl)cc2)c1)C(=O)O |  |  | 120 nM | 15.1% | 1.2 | Active | > 1000 nM | inactive |  | inactive | 
6 | N[C@@H](COP(=O)(O)O[C@@H]1CCCO[C@@H]1COC(=O)CCc1ccccc1OCc1cccc(Oc2ccccc2)c1)C(=O)O | inactive | 100 | 140 nM | 14.8% |  | Active | > 1000 nM | inactive | inactive | inactive | 
